Data published in ChEMBL document CHEMBL4364287, “Enhanced Inhibition of Influenza A Virus Adhesion by Di- and Trivalent Hemagglutinin Inhibitors” (J Med Chem, 2019).
Calls of active or inactive are those of the source. No cut-off for these calls is given here.

What was measured:
[1] = Inhibition of sensor loaded biotinylated-LAMP1 binding to Influenza A virus (A/Netherlands/602/2009(H1N1)) […] by biolayer interferometric analysis
[2] = system: Influenza A virus (A/Bilthoven/1761/1976(H3N2)); assay: Inhibition of sensor loaded biotinylated-LAMP1 binding to Influenza A virus (A/Bilthoven/1761/1976(H3N2)) H3 hemagglutinin expressed in Influenza virus VI75 at 3 uM by biolayer interferometric analysis
How it was run: (§1)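 BLI with streptavidin sensors loaded to saturation with biotinylated LAMP1 (PBS, pH 7.4). VI75 virus was preincubated 4 h at room temperature with 3 µM compound, without or with 10 µM oseltamivir carboxylate. Initial virus binding rate was compared with a compound-free control.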

[3] = system: Influenza A virus (A/Bilthoven/1761/1976(H3N2)); assay: Inhibition of sensor loaded biotinylated-LAMP1 binding to Influenza A virus (A/Bilthoven/1761/1976(H3N2)) H3 hemagglutinin expressed in Influenza virus VI75 at 3 uM in presence of NA inhibitor oseltamivir carboxylate by biolayer interferometric analysis; how it was run: as §1
Influenza A virus [4] = assay: Antiviral activity against Influenza A virus WU95 expressing Influenza A virus (A/Netherlands/178/1995(H3N2)) H3 hemagglutinin infected in MDCK2 cells assessed as reduction in virus-induced cytopathogenicity preincubated with virus for 4 hrs followed by cell infection and measured after 3 days by DAPI staining-based assay; type: functional, organism-based
How it was run: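 WU95 virus was preincubated 4 h at room temperature in Opti-mem with varying compound concentrations. It was then inoculated onto confluent MDCK-II cells at MOI 0.005 and held 3 days with 1 µg/ml TPCK-trypsin to allow multiple rounds of infection. Cells were fixed and DAPI-stained, and monolayers inspected visually; absence of stained cells was taken as cell killing.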

[5] = system: Influenza A virus (A/Netherlands/178/1995(H3N2)); assay: Potency index, ratio of compound 7 IC50 to test compound IC50 for inhibition of sensor loaded biotinylated-LAMP1 binding to Influenza A virus (A/Netherlands/178/1995(H3N2)) H3 hemagglutinin expressed in Influenza virus WU95
[6] = system: Influenza A virus (A/Netherlands/178/1995(H3N2)); assay: Inhibition of sensor loaded biotinylated-LAMP1 binding to Influenza A virus (A/Netherlands/178/1995(H3N2)) H3 hemagglutinin expressed in Influenza virus WU95 at 3 uM in presence of NA inhibitor oseltamivir carboxylate by biolayer interferometric analysis
How it was run: (§2)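 OctetRed BLI: streptavidin sensors were saturated with biotinylated LAMP1 in PBS pH 7.4. They were dipped into WU95 (8 HAU, 2.5 × 10^8 particles per well) preincubated 4 h at room temperature with compound and 10 µM (end concentration) oseltamivir carboxylate. Initial binding rate was compared with a no-compound control.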

Influenza A virus [7] = assay: Antiviral activity against Influenza A virus WU95 expressing Influenza A virus (A/Netherlands/178/1995(H3N2)) H3 hemagglutinin infected in MDCK2 cells preincubated with virus for 4 hrs followed by cell infection and measured at 7 hrs post-infection by DAPI staining-based assay; type: functional, organism-based
How it was run: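 Single-cycle infection: WU95 in Opti-mem was preincubated 4 h at room temperature with varying compound concentrations. Confluent MDCK-II cells were inoculated in triplicate at MOI 0.005 and fixed at 7 h post-infection in methanol (−20 °C, 5 min). Cells were immunostained for nucleoprotein (HB65, Alexa 488 secondary), counterstained with DAPI, and infected cells per well were counted.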

MDCK-II = assay: Cytotoxicity against MDCK2 cells assessed as reduction in cell viability measured after 24 hrs by WST1 assay; type: cell-based, Canis lupus familiaris; conditions: dog
How it was run: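 MDCK-II cells were incubated 24 h in Opti-mem with compounds at different concentrations. Cell number and viability were then read by WST-1 assay.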

[8] = Inhibition of Influenza A virus (A/Netherlands/178/1995(H3N2)) H3 hemagglutinin expressed in Influenza virus WU95 assessed as reduction in human erythrocytes hemagglutination preincubated for 4 hrs followed by erythrocytes addition and measured after 2 hrs; type: cell-based
How it was run: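 Four hemagglutination units of virus were preincubated 4 h at room temperature with limiting compound dilutions in the presence of oseltamivir carboxylate. Then 0.5% (v/v) erythrocytes were added for 2 h at 4 °C. The lowest inhibiting concentration was recorded; two experiments were run in duplicate and means are reported.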

[9] = Inhibition of sensor loaded biotinylated-LAMP1 binding to Influenza A virus (A/Netherlands/178/1995(H3N2)) H3 hemagglutinin expressed in Influenza virus WU95 in presence of NA inhibitor oseltamivir carboxylate by biolayer interferometric analysis; how it was run: as §2
[10] = system: Influenza A virus (A/duck/Hunan/795/2002(H5N1)); assay: Inhibition of sensor loaded biotinylated-LAMP1 binding to Influenza A virus (A/duck/Hunan/795/2002 (H5N1)) […] expressed in Influenza virus H5N1 by biolayer interferometric analysis relative to control
[11] = system: Influenza A virus (A/Netherlands/178/1995(H3N2)); assay: Potency index, ratio of compound 8 IC50 to test compound IC50 for Inhibition of Influenza A virus (A/Netherlands/178/1995(H3N2)) H3 hemagglutinin expressed in Influenza virus WU95 assessed as reduction in human erythrocytes hemagglutination; type: cell-based

SMILES: CC(=O)N[C@H]1[C@H](O[C@H]2[C@@H](O)[C@@H](CO)O[C@@H](O[C@H]3[C@H](O)[C@@H](O)[C@H](n4cc(-c5ccc(-c6cn(CCCC(=O)Nc7cccc(-c8cc(-c9cccc(NC(=O)CCCn%10cc(-c%11ccc(-c%12cn([C@@H]%13O[C@H](CO)[C@@H](O[C@@H]%14O[C@H](CO)[C@H](O)[C@H](O[C@@H]%15O[C@H](CO)[C@@H](O[C@@H]%16O[C@H](CO[C@]%17(C(=O)O)C[C@H](O)[C@@H](NC(C)=O)[C@H]([C@H](O)[C@H](O)CO)O%17)[C@H](O)[C@H](O)[C@H]%16O)[C@H](O)[C@H]%15NC(C)=O)[C@H]%14O)[C@H](O)[C@H]%13O)nn%12)cc%11)nn%10)c9)cc(-c9cccc(NC(=O)CCCn%10cc(-c%11ccc(-c%12cn([C@@H]%13O[C@H](CO)[C@@H](O[C@@H]%14O[C@H](CO)[C@H](O)[C@H](O[C@@H]%15O[C@H](CO)[C@@H](O[C@@H]%16O[C@H](CO[C@]%17(C(=O)O)C[C@H](O)[C@@H](NC(C)=O)[C@H]([C@H](O)[C@H](O)CO)O%17)[C@H](O)[C@H](O)[C@H]%16O)[C@H](O)[C@H]%15NC(C)=O)[C@H]%14O)[C@H](O)[C@H]%13O)nn%12)cc%11)nn%10)c9)c8)c7)nn6)cc5)nn4)O[C@@H]3CO)[C@@H]2O)O[C@H](CO)[C@@H](O[C@@H]2O[C@H](CO[C@]3(C(=O)O)C[C@H](O)[C@@H](NC(C)=O)[C@H]([C@H](O)[C@H](O)CO)O3)[C@H](O)[C@H](O)[C@H]2O)[C@@H]1O
- IC50 [1]: 2.7 µM
- inhibition [2]: Active
- inhibition [3]: Active
- Activity (Influenza A virus [4]): Active
- Ratio IC50 [5]: 428
- inhibition [6]: Active
- IC50 (Influenza A virus [7]): 4.4 µM
- Activity (MDCK-II): Non-Toxic
- Ki [8]: 9.4 µM
- IC50 [9]: 0.71 µM
- Imax [10]: 50%
- Ratio IC50 [11]: 38
